Several values for one entry are separate records, joined by “and”; a condition that tells them apart may be missing. Equal values may be shown once.
Tested on: Fibroblast
Assay: Multiplex assay against human fibroblast
Format: toxicity, cell-based
How it was run: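 Cells were classed with CellPathfinder machine-learning gating, first as Hoechst high-intensity objects or normal cells, then (normal cells) as healthy, pyknosed or fragmented nuclei, and finally (pyknosed cells) as mitotic or apoptotic. Staining of live cells at seeding used Hoechst33342, BioTracker Green Microtubule Cytoskeleton Dye, MitoTracker Red and Annexin V Alexa Fluor 680, with imaging on a CQ1 microscope at 37°C and 5% CO2 after compound addition. Tubulin, mitochondrial-mass and membrane-permeability phenotypes are per cents of healthy-nucleus cells.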

[1] = 12 h, 1 µM, compound concentration 1 uM
[2] = 12 h, 10 µM, compound concentration 10 uM
[3] = 24 h, 1 µM, compound concentration 1 uM
[4] = 24 h, 10 µM, compound concentration 10 uM
[5] = 48 h, 1 µM, compound concentration 1 uM
[6] = 48 h, 10 µM, compound concentration 10 uM

In the case of `O=c1ccc2ccc(OCCCCN3CCN(c4cccc5sccc45)CC3)cc2[nH]1` [BREXPIPRAZOLE], the “Population Apoptotic (%)” value [1] was 56% and 48%, the “Population Fragmented Nuclei (%)” value [1] was 17% and 33% and the “Population Healthy Nuclei (%)” value [1] was 62% and 44%. For the same molecule, the “Population Hoechst High Intensity Objects (%)” value [1] was 2% and 5%, the “Population Membrane Permeable-Phenotype (%)” value [1] was 0% and 2% and the “Population Mitochondria Different-Phenotype (%)” value [1] was 5% and 15%. For the same molecule, the “Population Mitotic Cells (%)” value [1] was 44% and 51%, the “Population Normal (%)” value [1] was 97% and 94% and the “Population Pyknosed Nuclei (%)” value [1] was 20% and 21%. For the same molecule, the “Population Tubulin-Different-Phenotype (%)” value [1] was 41% and 73%, the “Total Cell Count” value [1] was 126 and 169 and the “Population Apoptotic (%)” value [2] was 68% and 45%. For the same molecule, the “Population Fragmented Nuclei (%)” value [2] was 16% and 30%, the “Population Healthy Nuclei (%)” value [2] was 64% and 49% and the “Population Hoechst High Intensity Objects (%)” value [2] was 1% and 11%. The “Population Membrane Permeable-Phenotype (%)” value [2] was 0% and 2%, the “Population Mitochondria Different-Phenotype (%)” value [2] was 39% and 25% and the “Population Mitotic Cells (%)” value [2] was 31% and 54%. The “Population Normal (%)” value [2] was 98% and 88%, the “Population Pyknosed Nuclei (%)” value [2] was 19% and 20% and the “Population Tubulin-Different-Phenotype (%)” value [2] was 83% and 81%. For the same molecule, the “Total Cell Count” value [2] was 203 and 243, the “Population Apoptotic (%)” value [3] was 56% and 33% and the “Population Fragmented Nuclei (%)” value [3] was 17% and 32%. For the same molecule, the “Population Healthy Nuclei (%)” value [3] was 69% and 52%, the “Population Hoechst High Intensity Objects (%)” value [3] was 1% and 3% and the “Population Membrane Permeable-Phenotype (%)” value [3] was 0% and 2%. The “Population Mitochondria Different-Phenotype (%)” value [3] was 8% and 14%, the “Population Mitotic Cells (%)” value [3] was 43% and 66% and the “Population Normal (%)” value [3] was 98% and 96%. The “Population Pyknosed Nuclei (%)” value [3] was 13% and 14%, the “Population Tubulin-Different-Phenotype (%)” value [3] was 43% and 76% and the “Total Cell Count” value [3] was 122 and 173. For the same molecule, the “Population Apoptotic (%)” value [4] was 58% and 65%, the “Population Fragmented Nuclei (%)” value [4] was 13% and 30% and the “Population Healthy Nuclei (%)” value [4] was 54% and 40%. For the same molecule, the “Population Hoechst High Intensity Objects (%)” value [4] was 13% and 19%, the “Population Membrane Permeable-Phenotype (%)” value [4] was 0% and the “Population Mitochondria Different-Phenotype (%)” value [4] was 63% and 34%. The “Population Mitotic Cells (%)” value [4] was 41% and 34%, the “Population Normal (%)” value [4] was 86% and 80% and the “Population Pyknosed Nuclei (%)” value [4] was 31% and 28%. The “Population Tubulin-Different-Phenotype (%)” value [4] was 85% and 71%, the “Total Cell Count” value [4] was 218 and 239 and the “Population Apoptotic (%)” value [5] was 62% and 60%. For the same molecule, the “Population Fragmented Nuclei (%)” value [5] was 24% and 42%, the “Population Healthy Nuclei (%)” value [5] was 62% and 51% and the “Population Hoechst High Intensity Objects (%)” value [5] was 4%. For the same molecule, the “Population Membrane Permeable-Phenotype (%)” value [5] was 0% and 1%, the “Population Mitochondria Different-Phenotype (%)” value [5] was 10% and 9% and the “Population Mitotic Cells (%)” value [5] was 37% and 40%. For the same molecule, the “Population Normal (%)” value [5] was 95%, the “Population Pyknosed Nuclei (%)” value [5] was 12% and 5% and the “Population Tubulin-Different-Phenotype (%)” value [5] was 52% and 67%. The “Total Cell Count” value [5] was 133 and 175, the “Population Apoptotic (%)” value [6] was 62% and 44% and the “Population Fragmented Nuclei (%)” value [6] was 18% and 30%. For the same molecule, the “Population Healthy Nuclei (%)” value [6] was 50% and 43%, the “Population Hoechst High Intensity Objects (%)” value [6] was 34% and the “Population Membrane Permeable-Phenotype (%)” value [6] was 0%. The “Population Mitochondria Different-Phenotype (%)” value [6] was 60% and 20%, the “Population Mitotic Cells (%)” value [6] was 37% and 55% and the “Population Normal (%)” value [6] was 65%. The “Population Pyknosed Nuclei (%)” value [6] was 31% and 26%, the “Population Tubulin-Different-Phenotype (%)” value [6] was 88% and 55% and the “Total Cell Count” value [6] was 208 and 317.

`C[C@@H]1CN(Cc2ccc(F)cc2)CCN1C(=O)COc1ccc(Cl)cc1NC(N)=O` [BX 471 FREE BASE] was tested, and the “Population Apoptotic (%)” value [1] was 23% and 38%, the “Population Fragmented Nuclei (%)” value [1] was 10% and 26% and the “Population Healthy Nuclei (%)” value [1] was 73% and 47%. The “Population Hoechst High Intensity Objects (%)” value [1] was 3% and 7%, the “Population Mitotic Cells (%)” value [1] was 76% and 61% and the “Population Normal (%)” value [1] was 96% and 92%. The “Population Pyknosed Nuclei (%)” value [1] was 15% and 26%, the “Population Tubulin-Different-Phenotype (%)” value [1] was 35% and 48% and the “Total Cell Count” value [1] was 138 and 182. For the same molecule, the “Population Apoptotic (%)” value [2] was 38% and 40%, the “Population Fragmented Nuclei (%)” value [2] was 27% and 36% and the “Population Healthy Nuclei (%)” value [2] was 45% and 27%. For the same molecule, the “Population Hoechst High Intensity Objects (%)” value [2] was 7% and 11%, the “Population Mitotic Cells (%)” value [2] was 61% and 60% and the “Population Normal (%)” value [2] was 92% and 88%. For the same molecule, the “Population Pyknosed Nuclei (%)” value [2] was 26% and 35%, the “Population Tubulin-Different-Phenotype (%)” value [2] was 81% and 77% and the “Total Cell Count” value [2] was 240 and 126. For the same molecule, the “Population Apoptotic (%)” value [3] was 52% and 51%, the “Population Fragmented Nuclei (%)” value [3] was 13% and 20% and the “Population Healthy Nuclei (%)” value [3] was 74% and 52%. The “Population Hoechst High Intensity Objects (%)” value [3] was 0% and 6%, the “Population Mitotic Cells (%)” value [3] was 47% and 48% and the “Population Normal (%)” value [3] was 99% and 93%. The “Population Pyknosed Nuclei (%)” value [3] was 11% and 27%, the “Population Tubulin-Different-Phenotype (%)” value [3] was 33% and 52% and the “Total Cell Count” value [3] was 147 and 160. The “Population Apoptotic (%)” value [4] was 43% and 46%, the “Population Fragmented Nuclei (%)” value [4] was 28% and 34% and the “Population Healthy Nuclei (%)” value [4] was 43% and 36%. For the same molecule, the “Population Hoechst High Intensity Objects (%)” value [4] was 4% and 8%, the “Population Mitotic Cells (%)” value [4] was 56% and 53% and the “Population Normal (%)” value [4] was 95% and 91%. The “Population Pyknosed Nuclei (%)” value [4] was 28% and 29%, the “Population Tubulin-Different-Phenotype (%)” value [4] was 75% and 89% and the “Total Cell Count” value [4] was 225 and 118. For the same molecule, the “Population Apoptotic (%)” value [5] was 55% and 63%, the “Population Fragmented Nuclei (%)” value [5] was 16% and 31% and the “Population Healthy Nuclei (%)” value [5] was 67% and 55%. For the same molecule, the “Population Hoechst High Intensity Objects (%)” value [5] was 5%, the “Population Mitotic Cells (%)” value [5] was 45% and 36% and the “Population Normal (%)” value [5] was 94% and 97%. For the same molecule, the “Population Pyknosed Nuclei (%)” value [5] was 15% and 13%, the “Population Tubulin-Different-Phenotype (%)” value [5] was 40% and 54% and the “Total Cell Count” value [5] was 138 and 172. The “Population Apoptotic (%)” value [6] was 58% and 41%, the “Population Fragmented Nuclei (%)” value [6] was 31% and 42% and the “Population Healthy Nuclei (%)” value [6] was 49% and 42%. The “Population Hoechst High Intensity Objects (%)” value [6] was 7% and 6%, the “Population Mitotic Cells (%)” value [6] was 41% and 58% and the “Population Normal (%)” value [6] was 92% and 93%. For the same molecule, the “Population Pyknosed Nuclei (%)” value [6] was 18% and 14%, the “Population Tubulin-Different-Phenotype (%)” value [6] was 77% and 91% and the “Total Cell Count” value [6] was 234 and 122.
